Laboratory results taken from ChEMBL document CHEMBL4732101, “Novel quinolone-based potent and selective HDAC6 inhibitors: Synthesis, molecular modeling studies and biological investigation” (Eur J Med Chem, 2021).

Assays:
Histone deacetylase 1 = Histone deacetylase 1 (Homo sapiens, UniProt Q13547); experiment: Inhibition of recombinant human C-terminal FLAG/His-tagged HDAC1 (1 to 482 residues) expressed in Sf9 insect cells using Z-(Ac)Lys-AMC as substrate measured after 90 mins by fluorescence assay
Outline: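 Incubated with inhibitor in DMSO and fluorogenic substrate Z-(Ac)Lys-AMC (126 µM, as added) for 90 min at 37 °C. Stopped with trichostatin A plus trypsin for 30 min at 37 °C; fluorescence read at ex 390/em 460 nm.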

[1] = target: T1, Protein deacetylase HDAC6 (Homo sapiens, UniProt Q9UBN7); experiment: Inhibition of recombinant human full length N-terminal GST-tagged HDAC6 expressed in baculovirus infected Sf9 cells using Z-(Ac)Lys-AMC as substrate measured after 90 mins by fluorescence assay
T1 sequence (Q9UBN7 whole entry): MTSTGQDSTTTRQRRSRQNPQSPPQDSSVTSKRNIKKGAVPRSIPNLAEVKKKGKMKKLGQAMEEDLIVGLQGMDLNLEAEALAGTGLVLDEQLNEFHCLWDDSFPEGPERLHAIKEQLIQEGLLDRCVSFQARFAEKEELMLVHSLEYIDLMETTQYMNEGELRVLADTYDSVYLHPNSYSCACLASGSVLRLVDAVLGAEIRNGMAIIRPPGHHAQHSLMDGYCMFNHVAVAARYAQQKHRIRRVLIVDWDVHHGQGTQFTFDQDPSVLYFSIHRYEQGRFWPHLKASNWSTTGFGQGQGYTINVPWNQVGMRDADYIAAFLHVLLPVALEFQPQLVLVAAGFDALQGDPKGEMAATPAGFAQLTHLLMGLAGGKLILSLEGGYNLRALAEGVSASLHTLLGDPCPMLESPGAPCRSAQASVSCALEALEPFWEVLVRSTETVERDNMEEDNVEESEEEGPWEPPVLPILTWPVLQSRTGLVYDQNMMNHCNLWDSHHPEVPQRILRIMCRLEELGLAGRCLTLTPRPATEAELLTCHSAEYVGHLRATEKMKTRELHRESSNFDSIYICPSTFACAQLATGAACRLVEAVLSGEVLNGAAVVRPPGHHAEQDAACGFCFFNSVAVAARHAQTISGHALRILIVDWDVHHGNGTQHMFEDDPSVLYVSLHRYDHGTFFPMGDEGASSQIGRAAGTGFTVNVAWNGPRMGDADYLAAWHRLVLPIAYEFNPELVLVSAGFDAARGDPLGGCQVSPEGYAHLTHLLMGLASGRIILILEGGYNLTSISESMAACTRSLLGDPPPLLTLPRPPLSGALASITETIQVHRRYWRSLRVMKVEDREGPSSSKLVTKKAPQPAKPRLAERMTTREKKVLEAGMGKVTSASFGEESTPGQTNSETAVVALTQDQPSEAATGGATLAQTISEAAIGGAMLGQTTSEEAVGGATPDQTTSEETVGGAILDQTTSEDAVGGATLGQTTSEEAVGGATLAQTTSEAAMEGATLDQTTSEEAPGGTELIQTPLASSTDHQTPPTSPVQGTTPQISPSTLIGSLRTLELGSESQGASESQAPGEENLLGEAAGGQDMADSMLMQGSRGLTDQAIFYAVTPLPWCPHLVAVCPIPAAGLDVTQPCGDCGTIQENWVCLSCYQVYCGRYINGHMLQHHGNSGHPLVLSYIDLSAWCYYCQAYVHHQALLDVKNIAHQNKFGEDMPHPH

[2] = Solubility of compound in pH 3 buffer at 250 uM measured after 24 hrs by HPLC/UV/DAD method; assay type: physicochemical; conditions: pH 3, 24 h
Outline: (§1)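 10 mM DMSO stock diluted to 250 µM (2.5% DMSO) in 50 mM acetic acid, pH 3.0, and shaken 24 h at 25 °C. For solubility, samples filtered, diluted 1:2, quantified by HPLC-UV at 254 nm against a standard. For stability, percent remaining taken as the 24 h peak area over the T0 peak area. Triplicate analyses averaged.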

[3] = Stability of compound in pH 3 buffer assessed as parent compound remaining at 250 uM measured after 24 hrs by HPLC/UV/DAD method; assay type: physicochemical; conditions: read-out: Stabilty; outline: as §1
Histone deacetylase 8 = target: T2, Histone deacetylase 8 (Homo sapiens, UniProt Q9BY41); experiment: Inhibition of recombinant human HDAC8 using Fluor-de-Lys as substrate measured after 1 hr by fluorescence assay
T2 sequence (Q9BY41 whole entry): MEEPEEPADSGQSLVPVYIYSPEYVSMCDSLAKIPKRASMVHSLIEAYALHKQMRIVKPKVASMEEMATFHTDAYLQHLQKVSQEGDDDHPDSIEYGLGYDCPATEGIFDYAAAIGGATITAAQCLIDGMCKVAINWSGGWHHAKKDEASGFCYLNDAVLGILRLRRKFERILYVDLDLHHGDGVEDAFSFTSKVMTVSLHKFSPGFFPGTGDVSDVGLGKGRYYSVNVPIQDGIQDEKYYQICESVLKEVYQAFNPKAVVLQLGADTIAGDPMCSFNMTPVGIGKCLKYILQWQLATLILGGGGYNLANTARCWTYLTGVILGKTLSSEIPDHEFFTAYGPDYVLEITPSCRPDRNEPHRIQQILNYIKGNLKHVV

NIH3T3 = experiment: Cytotoxicity against mouse NIH/3T3 cells assessed as reduction in cell viability after 24 hrs by neutral red uptake assay; assay type: cell-based; conditions: NIH3T3, 24 h
Outline: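 NIH3T3 fibroblasts seeded at 5 x 10^4 per well and cultured 24 h at 37 °C, 5% CO2. DMSO-solubilized samples added at 8 to 160 µM for 24 h; medium as negative control. Neutral Red medium applied 3 h, dye desorbed in acetic acid/ethanol, absorbance read at 540 nm. Three experiments, six replicates per concentration; viability normalized to % control.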

[4] = Mutagenicity in Salmonella typhimurium TA98 at 5 to 230 uM measured after 90 mins in presence of rat liver S9 fraction by Ames test; assay type: toxicity, subcellular; conditions: salmonella enterica subsp. enterica serovar typhimurium, s9, 1.5 h, dose 5-230 µM
[5] = Mutagenicity in Salmonella typhimurium TA100 at 5 to 230 uM measured after 90 mins in presence of rat liver S9 fraction by Ames test; assay type: toxicity, subcellular; conditions: salmonella enterica subsp. enterica serovar typhimurium, s9, 1.5 h, dose 5-230 µM
[6] = Mutagenicity in Salmonella typhimurium TA98 at 5 to 230 uM measured after 90 mins in absence of rat liver S9 fraction by Ames test; assay type: toxicity; conditions: salmonella enterica subsp. enterica serovar typhimurium, 1.5 h, dose 5-230 µM
[7] = Mutagenicity in Salmonella typhimurium TA100 at 5 to 230 uM measured after 90 mins in absence of rat liver S9 fraction by Ames test; assay type: toxicity; conditions: salmonella enterica subsp. enterica serovar typhimurium, s9, 1.5 h, dose 5-230 µM

Histone deacetylase 1, sequence (Q13547 whole entry, the tested form may be a part): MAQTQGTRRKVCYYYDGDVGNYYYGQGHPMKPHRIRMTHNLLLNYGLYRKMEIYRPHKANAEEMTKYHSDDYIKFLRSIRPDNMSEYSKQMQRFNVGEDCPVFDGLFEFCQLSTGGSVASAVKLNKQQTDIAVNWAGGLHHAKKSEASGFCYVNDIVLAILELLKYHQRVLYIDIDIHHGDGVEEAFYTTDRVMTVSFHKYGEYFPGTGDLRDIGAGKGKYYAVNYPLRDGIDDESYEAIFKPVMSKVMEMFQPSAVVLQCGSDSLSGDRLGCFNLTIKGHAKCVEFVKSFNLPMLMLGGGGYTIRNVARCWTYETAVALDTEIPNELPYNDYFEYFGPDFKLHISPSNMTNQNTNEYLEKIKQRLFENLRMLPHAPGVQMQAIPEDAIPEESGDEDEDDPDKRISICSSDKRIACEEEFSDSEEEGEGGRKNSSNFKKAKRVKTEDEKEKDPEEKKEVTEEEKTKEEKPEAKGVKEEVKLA

| SMILES | IC50 (Histone deacetylase 1) | IC50 [1] | solubility [2] | remaining at 24 h, 250 µM [3] | IC50 (Histone deacetylase 8) | Kapp (Histone deacetylase 8; human, 1 h) | IC50 (NIH3T3) | Activity [4] | Activity [5] | Activity [6] | Activity [7] |
| --- | --- | --- | --- | --- | --- | --- | --- | --- | --- | --- | --- |
| O=C(NO)c1ccc(COc2c(-c3ccccc3)c3ccccc3n(Cc3ccncc3)c2=O)cc1 | 1.2 µM | 0.0841 µM | Soluble | > 95% |  |  |  |  |  |  |  |
| Cn1c(=O)c(OCc2ccc(C(=O)NO)cc2)c(C2CCCCC2)c2ccccc21 | 3 µM | 0.033 µM |  |  | 1.64 µM | 1.93 µM | 18 µM | Non-Toxic | Non-Toxic | Non-Toxic | Non-Toxic |
| O=C(NO)c1ccc(Cn2c(=O)c(OCc3ccccc3)c(-c3ccccc3)c3ccccc32)cc1 | 5.5 µM | 0.0845 µM |  |  |  |  |  |  |  |  |  |
